The record followed here is ChEMBL document CHEMBL5096186, “Design, Synthesis, and Biological Evaluation of Novel Pyrimido[4,5-b]indole Derivatives Against Gram-Negative Multidrug-Resistant Pathogens” (J Med Chem, 2021).

The nature of series [1]: Cytotoxicity against human L02 cells assessed as cell viability measured for 48 hrs by CCK-8 assay. In kind it is toxicity, cell-based. Summed up: (§1)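 Cells seeded at 1 × 10⁴ per well and grown for 48 h. Then exposed to test articles at 1–200 μM for another 48 h (n = 6). Viability by CCK-8 added for 2 h, absorbance read at 450 nm. CC50 calculated and reported as the mean.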

Series [2] concerns Staphylococcus epidermidis. The experiment in a line: Antibacterial activity against methicillin-sensitive Staphylococcus epidermidis strains 15 1 to 4 assessed as reduction in bacterial growth incubated for 18 to 20 hrs by CLSI based microdilution method. Particulars: time 18-20 hrs. In kind it is functional. Summed up:
(§2)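 Broth microdilution per CLSI. Compounds dissolved in DMSO (levofloxacin and meropenem in water) as 64 μg/mL stock, then serial twofold dilutions in broth giving 64 to 0.008 μg/mL. […] Clinical isolates tested as several strains per group; racemic GP-1 served as positive control; values given as MIC ranges.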
Background: Broth dilution looks for growth in wells or tubes with falling amounts of substance.

The subject of series [3] is Escherichia coli. The experiment in a line: Antibacterial activity against multidrug resistant wild type Escherichia coli NCTC 13353 assessed as reduction in bacterial growth incubated for 18 to 20 hrs by CLSI based microdilution method. In kind it is functional. Particulars: time 18-20 hrs. Put shortly:
as §2

Series [4] relates to Staphylococcus aureus. The experiment in a line: Antibacterial activity against methicillin-sensitive Staphylococcus aureus strains 15 1 to 4 assessed as reduction in bacterial growth incubated for 18 to 20 hrs by CLSI based microdilution method. In kind it is functional. Particulars: time 18-20 hrs. Put shortly:
as §2

A short description of series [5]: Cytotoxicity against human HEK293 cells assessed as cell viability measured for 48 hrs by CCK-8 assay. In kind it is toxicity, cell-based. Put shortly: as §1
Series [6] concerns the target Voltage-gated inwardly rectifying potassium channel KCNH2 (Homo sapiens, UniProt Q12809). In words: Inhibition of hERG potassium channel assessed as […] at -80 mV holding potential incubated for 120 seconds by whole cell-automated voltage clamp analysis assay. It is filed as toxicity. Put shortly: (§3)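 Automated whole-cell patch clamp, holding potential −80 mV. Voltage protocol applied every 20 s. Baseline set with external solution containing 0.1% DMSO and stabilised 3 min. Compound applied until steady state, at least 3 min, then washout. Maximum tested concentration 40 μM, or 3 μM for cisapride as positive control.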
(hERG is a cardiac potassium channel; its block is linked to QT prolongation.)

Series [7] relates to Escherichia coli. The experiment in a line: Antibacterial activity against multidrug resistant wild type Escherichia coli ATCC BAA-2340 assessed as reduction in bacterial growth incubated for 18 to 20 hrs by CLSI based microdilution method. It is filed as functional. Particulars: time 18-20 hrs. Put shortly:
as §2

The subject of series [8] is Klebsiella pneumoniae. In words: Antibacterial activity agains wild type Klebsiella pneumoniae ATCC BAA-2470 assessed as reduction in bacterial growth incubated for 18 to 20 hrs by CLSI based microdilution method. It is filed as functional. Particulars: time 18-20 hrs. Summed up: as §2
For series [9], the system named is Klebsiella pneumoniae. The experiment in a line: Antibacterial activity agains wild type Klebsiella pneumoniae ATCC BAA-1705 assessed as reduction in bacterial growth incubated for 18 to 20 hrs by CLSI based microdilution method. It is filed as functional. Particulars: time 18-20 hrs. Put shortly:
(§4)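 CLSI broth microdilution. Compounds in DMSO (levofloxacin and meropenem in water), serial twofold dilutions in broth, 64 to 0.008 μg/mL. […] Results reported as MIC ranges across strains.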

The subject of series [10] is Pseudomonas aeruginosa. The experiment in a line: Antibacterial activity against IMP4-producing multidrug resistant Pseudomonas aeruginosa assessed as reduction in bacterial growth incubated for 18 to 20 hrs by CLSI based microdilution method. In kind it is functional. Particulars: time 18-20 hrs. Put shortly:
as §2

For series [11], the system named is Escherichia coli. In words: Antibacterial activity against ESBL-producing multidrug resistant Escherichia coli assessed as reduction in bacterial growth incubated for 18 to 20 hrs by CLSI based microdilution method. It is filed as functional. Particulars: time 18-20 hrs. Summed up: as §2
In series [12] the test system is Klebsiella pneumoniae. The experiment in a line: Antibacterial activity against KPC2-producing multidrug resistant Klebsiella pneumoniae assessed as reduction in bacterial growth incubated for 18 to 20 hrs by CLSI based microdilution method. It is filed as functional. Particulars: time 18-20 hrs. Summed up:
as §2

Series [13] concerns Escherichia coli. In words: Antibacterial activity against Escherichia coli ATCC 35218 strains 15 1 to 3 assessed as reduction in bacterial growth incubated for 18 to 20 hrs by CLSI based microdilution method. Conditions: time 18-20 hrs. In kind it is functional. Put shortly:
as §4

Series [14] relates to Staphylococcus aureus. The experiment in a line: Antibacterial activity against methicillin-resistant Staphylococcus aureus strains 15 1 to 4 assessed as reduction in bacterial growth incubated for 18 to 20 hrs by CLSI based microdilution method. It is filed as functional. Particulars: time 18-20 hrs. Summed up: as §2
Series [15] deals with Acinetobacter baumannii. The experiment in a line: Antibacterial activity agains OXA23-producing multidrug resistant Acinetobacter baumannii assessed as reduction in bacterial growth incubated for 18 to 20 hrs by CLSI based microdilution method. It is filed as functional. Conditions: time 18-20 hrs. Put shortly: as §2
Series [16] deals with Pseudomonas aeruginosa. In words: Antibacterial activity against multidrug resistant Pseudomonas aeruginosa strains 15 1 to 3 assessed as reduction in bacterial growth incubated for 18 to 20 hrs by CLSI based microdilution method. It is filed as functional. Conditions: time 18-20 hrs. Summed up: as §2
Series [17] has as its system Acinetobacter baumannii. In words: Antibacterial activity against wild type Acinetobacter baumannii NCTC 13304 assessed as reduction in bacterial growth incubated for 18 to 20 hrs by CLSI based microdilution method. It is filed as functional. Particulars: time 18-20 hrs. Summed up:
as §2

The target of series [18] is hERG (KCNH2) potassium channel (Homo sapiens, UniProt Q12809). The experiment in a line: Inhibition of hERG potassium channel assessed as maximum inhibition rate at 40 uM at -80 mV holding potential incubated for 120 seconds by whole cell-automated voltage clamp analysis assay relative to control. In kind it is toxicity. Conditions: time 120 sec. Summed up:
as §3

For series [19], the system named is Pseudomonas aeruginosa. The experiment in a line: Antibacterial activity against wild type Pseudomonas aeruginosa ATCC 27853 assessed as reduction in bacterial growth incubated for 18 to 20 hrs by CLSI based microdilution method. It is filed as functional. Conditions: time 18-20 hrs. Summed up:
as §4

The subject of series [20] is Escherichia coli. The experiment in a line: Antibacterial activity against ESBL-producing Escherichia coli ATCC 35218 strains 15 1 to 3 assessed as reduction in bacterial growth incubated for 18 to 20 hrs by CLSI based microdilution method. In kind it is functional. Conditions: time 18-20 hrs. Summed up: as §4

For orientation: CC50 means the concentration that lowers cell viability or growth by half. What is called MIC is the smallest concentration in the dilution series that meets the test's criterion for growth inhibition. The term IC50 denotes the concentration at which inhibition is half-maximal. Usually inhibition stands for the drop in the measured response relative to a control, in per cent.

Values after ≈ are worked out from the molar mass of the structure shown.

Sequence of hERG (KCNH2) potassium channel (Q12809 whole entry): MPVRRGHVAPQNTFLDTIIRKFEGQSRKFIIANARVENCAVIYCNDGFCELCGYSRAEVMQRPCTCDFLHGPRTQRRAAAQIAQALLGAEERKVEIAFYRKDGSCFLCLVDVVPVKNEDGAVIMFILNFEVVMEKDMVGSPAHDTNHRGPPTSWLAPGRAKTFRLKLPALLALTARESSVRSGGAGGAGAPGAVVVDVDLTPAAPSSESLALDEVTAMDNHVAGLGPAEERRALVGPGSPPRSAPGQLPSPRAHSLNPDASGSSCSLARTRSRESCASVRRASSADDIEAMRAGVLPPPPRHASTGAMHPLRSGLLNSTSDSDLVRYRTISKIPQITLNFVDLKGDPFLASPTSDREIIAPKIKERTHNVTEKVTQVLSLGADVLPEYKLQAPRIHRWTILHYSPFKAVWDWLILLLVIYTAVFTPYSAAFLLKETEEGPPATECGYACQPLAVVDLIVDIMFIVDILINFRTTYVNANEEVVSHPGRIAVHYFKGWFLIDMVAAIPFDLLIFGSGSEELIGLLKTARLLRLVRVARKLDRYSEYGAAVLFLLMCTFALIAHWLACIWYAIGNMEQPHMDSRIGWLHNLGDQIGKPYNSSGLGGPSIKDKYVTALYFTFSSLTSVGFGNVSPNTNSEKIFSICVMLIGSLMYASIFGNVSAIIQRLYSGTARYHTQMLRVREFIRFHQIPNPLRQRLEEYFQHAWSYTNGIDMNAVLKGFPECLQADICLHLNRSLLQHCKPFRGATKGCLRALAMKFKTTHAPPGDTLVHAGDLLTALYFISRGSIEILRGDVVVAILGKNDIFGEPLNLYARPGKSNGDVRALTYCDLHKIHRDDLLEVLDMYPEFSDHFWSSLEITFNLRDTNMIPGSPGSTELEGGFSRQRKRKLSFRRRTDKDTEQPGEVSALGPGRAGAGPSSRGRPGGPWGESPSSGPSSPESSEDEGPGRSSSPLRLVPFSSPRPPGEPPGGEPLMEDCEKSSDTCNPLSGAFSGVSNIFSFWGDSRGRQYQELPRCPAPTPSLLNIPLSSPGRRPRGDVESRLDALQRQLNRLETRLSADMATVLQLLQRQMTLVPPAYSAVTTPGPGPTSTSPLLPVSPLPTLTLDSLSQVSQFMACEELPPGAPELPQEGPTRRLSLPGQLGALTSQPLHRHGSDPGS
Sequence of Voltage-gated inwardly rectifying potassium channel KCNH2 (Q12809 whole entry): as above

For the molecule `CNc1cc(F)cc2c1[nH]c1nc(Oc3cnc(C)nc3)nc(N3CC4CCNC4C3)c12` (racemic), the CC50 at 48 h stood at 24 µM in [1] and 21.8 µM in series [5]. Also, the MIC is less than 0.008 µg/mL in series [2]; 0.25 µg/mL (≈ 0.575 µM) in series [3]; less than 0.008 µg/mL in series [4]; 0.5 µg/mL (≈ 1.15 µM) in series [7]; 1 µg/mL (≈ 2.3 µM) in [8]; 4 µg/mL (≈ 9.21 µM) in series [9]. Further, the MIC in series [10] is 16 µg/mL (≈ 36.8 µM); in [11], 0.5 µg/mL (≈ 1.15 µM); in series [12], 2 µg/mL (≈ 4.6 µM); in series [13], 0.06 µg/mL (≈ 0.138 µM); in series [14], 0.015 µg/mL (≈ 0.0345 µM); in series [15] it was 0.5 µg/mL (≈ 1.15 µM). Moreover, the MIC in [16] is 0.5 µg/mL (≈ 1.15 µM); in series [17] it was 0.25 µg/mL (≈ 0.575 µM); in series [19], 4 µg/mL (≈ 9.21 µM); in series [20], 0.25 µg/mL (≈ 0.575 µM). For the same molecule, in series [6], the IC50 is 12.3 µM. In addition, the inhibition at 2 min, 40 µM in series [18] came to 70.5%.
In the case of `C=CCC(CN)=C1CN(c2nc(Oc3cnc(C)nc3)nc3[nH]c4c(NC)cc(F)cc4c23)C1`, the CC50 at 48 h came out at 6.99 µM in series [1] and 29 µM in series [5]. The MIC in series [2] is less than 0.008 µg/mL; in series [3], 0.25 µg/mL (≈ 0.543 µM); in series [4], less than 0.008 µg/mL; in [7] it was 0.5 µg/mL (≈ 1.09 µM); in series [8], 2 µg/mL (≈ 4.34 µM); in [9] it was 4 µg/mL (≈ 8.69 µM). In addition, the MIC in [10] was found to be 8 µg/mL (≈ 17.4 µM); in series [11], 0.5 µg/mL (≈ 1.09 µM); in series [12], 2 µg/mL (≈ 4.34 µM); in [13] it was 0.06 µg/mL (≈ 0.13 µM); in series [15], 0.25 µg/mL (≈ 0.543 µM); in series [16], 1 µg/mL (≈ 2.17 µM). The MIC in series [17] was determined as 0.25 µg/mL (≈ 0.543 µM); in series [19] it was 4 µg/mL (≈ 8.69 µM); in series [20] it was 0.125 µg/mL (≈ 0.271 µM). Further, the IC50 in [6] was more than 40 µM. Further, the inhibition at 2 min, 40 µM in series [18] worked out at 49.1%.
